Results on seven compounds are retold here after article PMC2978023 (Journal of immunology (Baltimore, Md. : 1950), 2008).

Read-outs that look alike come from different tables or passages of the source. Peptide text beside a SMILES is read from it. * marks the point of attachment. Cbz = O=C(OCc1ccccc1)*

For one experiment, the system named is αMβ2. Briefly: αMβ2 clustering on PMNs, fluorescence microscopy. Type of experiment: cell-based, human. To be noted: Plg 1 μM + inhibitor, 4 h, 37 °C; MβCD 5 mM, peptide 18 0.5 μM, H7 300 μM, BDM 20 mM, cytochalasin D 10 μM, calpain inhibitor III 10 μM. The method in brief: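 Human PMNs were exposed to ligands (proteins 1 μM, peptides 100 μM) for 4 h at 37°C, or to 1 μM Plg together with clustering inhibitors at the final concentrations used in apoptosis assays. Cells were fixed in 4% paraformaldehyde and stained with anti-αM mAb OKMI plus Alexa 488 goat anti-mouse IgG. They were cytospun, mounted and imaged by fluorescence microscopy (×40/0.7 NA); PMNs came from four donors.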

The next experiment has as its system αMβ2 on PMN. Briefly: Soluble Alexa 488-labeled ligand binding to PMN, FACS. Also noted: species or system human. The conditions noted are these: clustering inhibitor, 1 h, 37 °C, mean ± SEM, n = 3. The method in brief: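 Human PMNs were incubated for 1 h at 37°C in HBSS/Ca²⁺/Mg²⁺ with soluble Alexa 488-labelled Plg or Fg, with or without clustering inhibitors. After two buffer washes, bound ligand was read by FACS; mean ± SEM, n = 3.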

A further experiment has as its system human PMNs. The conditions noted are these: for PMN early/late apoptosis (% annexin V+ cells), inhibitor + Fg: clustering inhibitor + Fg 1 μM; for PMN early/late apoptosis (% annexin V+ cells), inhibitor + Fg / PMN early/late apoptosis (% annexin V+ cells), inhibitor + P1 / PMN early/late apoptosis (% annexin V+ cells), inhibitor + P2-C / PMN early/late apoptosis (% annexin V+ cells), inhibitor + Plg: mean ± SEM, n = 5; for PMN early/late apoptosis (% annexin V+ cells), inhibitor + P1: clustering inhibitor + P1 100 μM; for PMN early/late apoptosis (% annexin V+ cells), inhibitor + P2-C: clustering inhibitor + P2-C 100 μM; for PMN early/late apoptosis (% annexin V+ cells), inhibitor + Plg: clustering inhibitor + Plg 1 μM.

Experiment [1] deals with recombinant purified integrin αMβ2 (Homo sapiens, UniProt P05107+P11215). The experiment in a line: Solid-phase binding to purified αMβ2. To be noted: data not shown; test format not stated. The essentials: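 Purified recombinant αMβ2, αM or β2 (from HEK293 lines) was coated overnight at 4°C in TBS with 10 mM n-octyl-β-D-glucopyranoside and postcoated with 0.5% PVP for 1 h at 37°C. Biotinylated Plg or Ang(1–4) (0–10 μM) was bound for 2 h at 37°C in the same buffer plus 1 mM CaCl₂/MgCl₂. Binding was detected with alkaline phosphatase–avidin and pNPP at A405. Kd came from a one-site binding fit.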
recombinant purified integrin αMβ2, sequence (P05107 23-769, other chains not shown): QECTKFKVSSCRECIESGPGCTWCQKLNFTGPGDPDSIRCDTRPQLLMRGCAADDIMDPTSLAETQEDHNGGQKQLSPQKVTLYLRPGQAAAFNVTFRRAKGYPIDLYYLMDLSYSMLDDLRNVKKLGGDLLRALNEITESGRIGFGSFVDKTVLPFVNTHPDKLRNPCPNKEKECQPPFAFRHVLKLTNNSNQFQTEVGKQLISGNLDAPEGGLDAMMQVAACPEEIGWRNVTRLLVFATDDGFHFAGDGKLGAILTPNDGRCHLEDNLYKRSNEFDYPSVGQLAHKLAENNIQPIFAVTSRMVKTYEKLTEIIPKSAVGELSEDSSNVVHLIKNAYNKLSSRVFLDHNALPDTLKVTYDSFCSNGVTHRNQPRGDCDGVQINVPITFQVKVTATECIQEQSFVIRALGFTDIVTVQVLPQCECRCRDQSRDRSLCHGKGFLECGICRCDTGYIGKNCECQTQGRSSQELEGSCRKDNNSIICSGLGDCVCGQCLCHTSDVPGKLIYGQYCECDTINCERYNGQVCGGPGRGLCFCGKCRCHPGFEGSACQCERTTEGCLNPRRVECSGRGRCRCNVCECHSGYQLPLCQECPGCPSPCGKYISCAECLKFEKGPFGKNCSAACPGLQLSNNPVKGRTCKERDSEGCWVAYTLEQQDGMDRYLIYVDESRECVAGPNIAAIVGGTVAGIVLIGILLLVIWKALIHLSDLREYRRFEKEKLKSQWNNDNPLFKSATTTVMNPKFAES

In the case of `CC(=O)C(C)=NO` [BDM, 2,3-butanedione 2-monoxime], in the experiment with αMβ2, the “effect on Plg-dependent αMβ2 clustering” value is on record as “blocked or significantly reduced”. Moreover, the “ligand binding, inhibitor, no ligand (background)” value with αMβ2 on PMN is recorded as 2.90 ± 0.5 MFI. Besides, in the experiment on human PMNs (16 h, 37 °C), the “PMN early/late apoptosis (% annexin V+ cells), inhibitor + Fg” value was 98.7 ± 24%; the “PMN early/late apoptosis (% annexin V+ cells), inhibitor + P1” value stood at 85.4 ± 20%; the “PMN early/late apoptosis (% annexin V+ cells), inhibitor + P2-C” value was 97.8 ± 22%; the “PMN early/late apoptosis (% annexin V+ cells), inhibitor + Plg” value amounted to 99.2 ± 24%.

As for `CC(C)[C@H](NC(=O)OCc1ccccc1)C(=O)N[C@H](C=O)Cc1ccccc1` [Calpain inhibitor III] (Cbz-Val-Phe-aldehyde), in the experiment with αMβ2, the “effect on Plg-dependent αMβ2 clustering” value is listed as “blocked or significantly reduced”. Moreover, the “ligand binding, inhibitor, no ligand (background)” value in the experiment on αMβ2 on PMN turned out to be 3.4 ± 0.4 MFI. For the same compound, in the experiment on human PMNs (16 h, 37 °C), the “PMN early/late apoptosis (% annexin V+ cells), inhibitor + Fg” value came to 88.9 ± 23%; the “PMN early/late apoptosis (% annexin V+ cells), inhibitor + P1” value is reported as 94.5 ± 22%; the “PMN early/late apoptosis (% annexin V+ cells), inhibitor + P2-C” value is listed as 74.7 ± 19%; the “PMN early/late apoptosis (% annexin V+ cells), inhibitor + Plg” value stood at 97.1 ± 22%.

`C=C1[C@@H](C)[C@H]2[C@H](Cc3ccccc3)NC(=O)[C@]23[C@H](OC(C)=O)/C=C/[C@@](C)(O)C(=O)[C@@H](C)C/C=C/[C@H]3[C@@H]1O` [Cytochalasin D, cytochalasin D]: the “effect on Plg-dependent αMβ2 clustering” value with αMβ2 is on record as “blocked or significantly reduced”. In the experiment with αMβ2 on PMN, the “ligand binding, inhibitor, no ligand (background)” value stood at 2.3 ± 0.3 MFI. In the experiment with human PMNs (16 h, 37 °C), the “PMN early/late apoptosis (% annexin V+ cells), inhibitor + Fg” value came out at 55.5 ± 18%; the “PMN early/late apoptosis (% annexin V+ cells), inhibitor + P1” value stood at 66.07 ± 15%; the “PMN early/late apoptosis (% annexin V+ cells), inhibitor + P2-C” value was 77.4 ± 16%; the “PMN early/late apoptosis (% annexin V+ cells), inhibitor + Plg” value came out at 66.6 ± 15%.

Regarding `CC1CNCCN1S(=O)(=O)c1cccc2cnccc12.Cl.Cl` (stereo not drawn) [H7, 1-(5-isoquinolinylsulfonyl)-2-methylpiperazine dihydrochloride], the “effect on Plg-dependent αMβ2 clustering” value in the experiment with αMβ2 is on record as “blocked or significantly reduced”. Moreover, the “ligand binding, inhibitor, no ligand (background)” value with αMβ2 on PMN amounted to 3.2 ± 0.6 MFI. Also, in the experiment with human PMNs (16 h, 37 °C), the “PMN early/late apoptosis (% annexin V+ cells), inhibitor + Fg” value was determined as 62.3 ± 16%; the “PMN early/late apoptosis (% annexin V+ cells), inhibitor + P1” value is given as 60.1 ± 14%; the “PMN early/late apoptosis (% annexin V+ cells), inhibitor + P2-C” value turned out to be 78.6 ± 17%; the “PMN early/late apoptosis (% annexin V+ cells), inhibitor + Plg” value is 79.2 ± 18%.

Regarding `COc1cccc(-c2cc(=O)c3ccccc3o2)c1N` [PD 98059], in the experiment with human PMNs (PMN with Plg, 16 h, 37 °C), the “effect on Plg-dependent PMN survival (in words)” value is given as “reduced Plg-dependent PMN survival, but to a lesser extent than the Akt inhibitor”.

As for `NCCCCCC(=O)O` [ε-aminocaproic acid], the “effect on Plg-dependent PMN survival (in words)” value with human PMNs is reported as “reduced”.

In the case of “Ang([1]–[3]): angiostatin fragment which lacks kringle 4; Calbiochem”, the “recognition by αMβ2” value in experiment [1] was “is recognized by this integrin”.
